Reference: ChEMBL document CHEMBL1129666, “Cross-linking and sequence specific alkylation of DNA BY aziridinylquinones. 1. Quinone methides” (J Med Chem, 1996)

Tests used:
Nucleic Acid [1] = test: Efficiency at pBR322 DNA interstand cross-linking at 100 uM; type: functional; conditions: Escherichia coli
Method in brief: (§1)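 5'-end-labelled HindIII-linearised pBR322 (~5000 cpm/sample) incubated with compound 2 h at 37 °C, pH 4, in TEA buffer with 2 mM ascorbic acid reduction. Stopped, ethanol-precipitated, denatured 90 °C 2 min in strand separation buffer, run on 0.8% agarose (Tris-acetate, 40 V, 16 h). Autoradiograph densitometry gives percent double-stranded (cross-linked) DNA per lane. Single representative experiment.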

Nucleic Acid [2] = test: Efficiency at pBR322 DNA interstand cross-linking at 10 uM; type: functional; conditions: Escherichia coli; method in brief: as §1
K562 = test: In vitro cytotoxicity against Human Chronic Leukemia K562 cells; type: functional, cell-based
Method in brief: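 600 cells/well exposed to compound for 2 h, growth measured by MTT with absorbance at 540 and 640 nm. Growth inhibition plotted against concentration, triplicate per concentration.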

Row | Compound | Cross linking (Nucleic Acid [1]) | Cross linking (Nucleic Acid [2]) | IC50 (K562)
1 | CC1=C(C)C(=O)C(C)=C(C)C1=O [DUROQUINONE] | 0% | 0% | > 50000 nM
2 | O=C1C=C(N2CCC2)C(=O)C=C1N1CCC1 | 0% | 0% | > 40000 nM
3 | CC1=CC(=O)C(N2CCC2)=CC1=O | 0% | 0% | > 25000 nM
4 | NC1=CC(=O)C(N)=CC1=O | 0% | 0% | > 25000 nM
5 | CC1=CC(=O)C(N2CC2)=C(C)C1=O | 9% | 3% | 1200 nM
6 | O=C1C=C(N2CC2)C(=O)C=C1N1CC1 | 100% | 100% | 9 nM
7 | CC1=CC(=O)C=CC1=O [Cresoquinone] | 0% | 0% | 2750 nM
8 | CC1=CC(=O)C(N2CC2)=CC1=O | 81% | 12.2% | 100 nM
9 | CC1=C(C)C(=O)C=CC1=O | 0% | 0% | 1400 nM
10 | CCC1=CC(=O)C(N2CC2)=CC1=O | 57.1% | 6.9% | 600 nM
11 | CC1=C(C)C(=O)C(N2CC2)=CC1=O | 4.7% | 1.2% | 1300 nM
12 | CC1=CC(=O)C(C)=C(C)C1=O | 0% | 0% | 3600 nM
13 | CC1=CC(=O)C=C(C)C1=O | 0% | 0% | 1250 nM
14 | CC1=CC(=O)C(N)=CC1=O | 0% | 0% | > 15000 nM
15 | CCCC1=CC(=O)C(N2CC2)=CC1=O | 13.2% | 2.2% | 600 nM
